A selection: hits, their analogues and other compounds. The true share with any hit is near 1.8%.
STEP block: inhibitors of human striatal-enriched phosphatase STEP. P54829. recombinant STEP, OMFP fluorogenic substrate, fluorescence. inhibition, % at 20 µM. actives 0.25% (n = 360,000);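 active means inhibition at 20 µM, scaled per plate between control wells, above about 37%, limit read from the data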
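Material: STEP (striatal-enriched tyrosine phosphatase) enzyme, cell-free; Compound dosing: 20 µM single dose in 1% DMSO; Technique: fluorescence read at 480 nm ex / 540 nm em; Times: reaction 20 min, ambient temperature; Medium: 50 mM Bis-Tris pH 6.0 with 2.5 mM DTT and 0.005% Tween 20; Also added: OMFP at 25 µM.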
Scp-1 inhibitor: Scp-1 (human) phosphatase inhibition; Q9GZU7; Recombinant Scp1, phosphopeptide, malachite green phosphate absorbance; inhibition, % at 20 µM; actives 0.88% (n = 340,000);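 active means inhibition above about 50% at 20 µM, limit read from the data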
Target sequence (Q9GZU7 76-261 limits assumed): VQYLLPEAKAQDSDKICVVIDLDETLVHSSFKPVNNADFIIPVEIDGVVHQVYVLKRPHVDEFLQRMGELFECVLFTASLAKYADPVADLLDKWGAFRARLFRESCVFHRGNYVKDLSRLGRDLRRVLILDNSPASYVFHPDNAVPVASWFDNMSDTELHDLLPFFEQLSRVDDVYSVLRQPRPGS
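Incubation: 45 min enzyme reaction at room temperature / System: truncated SCP-1 phosphatase (76-261aa) / Reagent: Phospho 17-mer peptide substrate / Buffer or medium: Acidic Tris acetate buffer with magnesium and detergent / Signal: absorbance at 630 nm / Doses: one concentration, 20 µM, with 1.0% DMSO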
SUMO1 PPI mod: modulators of human SUMO1-mediated protein-protein interactions; SUMO1 binding to a labelled peptide, TR-FRET, 1 h; AID 602429; inhibition, % at 20 µM; P63165; actives 0.33% (n = 360,000); in the data active means inhibition above about 37%
Target sequence (P63165 whole entry, looked up): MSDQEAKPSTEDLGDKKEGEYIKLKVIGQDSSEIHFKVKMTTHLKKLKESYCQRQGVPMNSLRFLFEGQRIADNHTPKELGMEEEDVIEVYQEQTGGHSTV
DNMT1 block: DNMT1 (human) enzyme inhibition; P26358; DNMT1 molecular beacon, Hinp1I cleavage, fluorescence; inhibition (reported as % activation of signal), % at 10 µM; actives 0.83% (n = 360,000); AID 588458; in the data active means inhibition above about 50%
LMPTP inh: blocks human LMPTP phosphatase; recombinant LMPTP-A, OMFP fluorogenic substrate, fluorescence intensity; actives 0.22% (n = 360,000); AID 651560; inhibition, % at 20 µM;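 active means compounds that cut the enzyme signal by at least half of the control window in the single-dose screen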
Target sequence (P24666 whole entry, looked up): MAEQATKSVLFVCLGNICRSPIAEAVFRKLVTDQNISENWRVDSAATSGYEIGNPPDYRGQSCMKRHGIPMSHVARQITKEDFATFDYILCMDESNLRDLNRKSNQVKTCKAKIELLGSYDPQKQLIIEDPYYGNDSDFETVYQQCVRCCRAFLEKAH
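Test system: LMPTP-A, protein tyrosine phosphatase of low molecular weight; Input: 0.625 nM enzyme; Incubation: 50 min dark incubation at room temperature; Signal: endpoint fluorescence intensity from OMFP dephosphorylation; Read-out basis: % inhibition versus control wells.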
Each line names hits and unclear results; the compound was inactive in the other large screens.

O=C(O)CSc1cc(NS(=O)(=O)c2cccc([N+](=O)[O-])c2)c2ccccc2c1O	DNMT1 block 52.4
Nc1c(C(=O)NC2CC2)sc2nc3c(c(-c4ccco4)c12)CC/C3=C/c1ccco1	Scp-1 inhibitor 83.8, SUMO1 PPI mod 94.9, DNMT1 block 91.2, LMPTP inh 70.8
N#CCC(=O)Nc1ccc(C(=O)OCC(=O)c2ccc3c(c2)NC(=O)CO3)cc1	SUMO1 PPI mod 83.6
COc1cc(/C=N/NC(=O)Cc2nnc(NC(=O)c3ccccc3)s2)ccc1O	none
CCN(c1ccc(OC)cc1)S(=O)(=O)c1ccc2c(c1)CC(C)N2C(=O)C1CC1 (configuration not stated)	none
O=C1C(=Cc2ccco2)CCC1=Cc1ccco1	STEP block 97, Scp-1 inhibitor 80, SUMO1 PPI mod 121, LMPTP inh 64
O=c1c(-c2ccco2)nc2ccccc2n1C(c1ccccc1)c1nc2ccccc2[nH]1 (configuration not stated)	none (no result: STEP block, Scp-1 inhibitor, DNMT1 block)
Cc1[nH]c2ccc(C(=O)OCC(=O)Nc3cccc(S(N)(=O)=O)c3)cc2c1C	SUMO1 PPI mod 60.3
CCOc1ccc2[nH]c3nc(SCC(=O)OC(C)C)nnc3c2c1	none
O=C1C2C3C=CC(C2C(=O)N1c1nccs1)C1C(=O)N(c2nccs2)C(=O)C31 (configuration not stated)	none
Cc1cc(C)cc(OCC(=O)Nc2ccc(N3CCCC3)cc2)c1	DNMT1 block 65
O=C(NCCc1ccccc1)c1ccc(=O)oc1	none
CC(=O)COC(=O)C1CCN(S(=O)(=O)c2cc([N+](=O)[O-])ccc2Cl)CC1	DNMT1 block 56
O=C(CSc1nnc(CNC(=O)c2ccccc2F)o1)NC1CCCCC1	SUMO1 PPI mod 37.5
O=C(Nc1ccccc1)Nc1ncc([N+](=O)[O-])s1	none
Cc1ccc(C(=O)NN2C(=O)C3C(C2=O)C2C=CC3C23CC3)cc1 (configuration not stated)	SUMO1 PPI mod 59.7
CN(C)c1ccc(C=c2c3ccccc3n3c2cc(-c2ccccc2)[n+]3C)cc1	LMPTP inh 89
CC1CCN(C(=O)c2cc(-c3ccco3)on2)CC1	none
O=C(O)c1ccc(N=Nc2c(O)[nH]c3cc(Cl)ccc23)cc1	Scp-1 inhibitor 56.3
COc1ccc(C2CC(c3ccccc3F)=NN2c2ccc(S(N)(=O)=O)cc2)cc1 (configuration not stated)	none
COc1ccc2ncccc2c1Cc1c(OC)ccc2ncccc12	LMPTP inh 56
O/N=C1\CCC\C1=C/c1ccco1	none
CCOc1ccc(NC(=O)CNC(=O)c2nn(-c3ccc(OC)c(OC)c3)c(=O)c3ccccc23)cc1	none
Cc1cc(NC(=O)CSc2nnc(COc3ccccc3)n2Cc2ccco2)no1	none
O=C(NCc1cccnc1)C1C2C=CC(C2)C1C(=O)Nc1cccc(C(F)(F)F)c1 (configuration not stated)	SUMO1 PPI mod 40 (no result: Scp-1 inhibitor)
O=C(Nc1nc2nccc(-c3ccccc3)n2n1)c1ccccc1	none
COC(=O)c1sc(N2C(=O)C(O)=C(C(=O)c3ccc(C)o3)C2c2cccs2)nc1C (configuration not stated)	none
Cc1nc(SCC(=O)NCc2ccco2)c2c(C)c(C)sc2n1	none
CCN1/C(=C/c2ccc3cc(C)ccc3[n+]2CC)Sc2cc(C)c(C)cc21	LMPTP inh 65.1
O=S1(=O)N=C(N2CCCc3ccccc32)c2ccccc21	none
c1ccc(-c2nc(NCCCn3ccnc3)c3ccccc3n2)cc1	LMPTP inh 57.3
CCOc1ccc(C(=O)OCC(=O)N(Cc2ccccc2)Cc2ccccc2)cc1OC	none
O=[N+]([O-])c1cccc(NC(=S)N2CCN(c3ccccn3)CC2)c1	none
COC(=O)c1ccc(OC(=O)/C=C/c2ccco2)cc1	none
O=C(Nc1ccc(C2=NCCN2)cc1)c1ccc(C(=O)Nc2ccc(C3=NCCN3)cc2)c([N+](=O)[O-])c1	SUMO1 PPI mod 96, LMPTP inh 82
C=CC(=O)N1C/C(=C/c2ccc(F)cc2)C(=O)/C(=C\c2ccc(F)cc2)C1	Scp-1 inhibitor 84.7, SUMO1 PPI mod 75.7, DNMT1 block 92.9
CCCn1nnnc1NCc1ccc(N2CCCC2)cc1	none
Cc1ccc(NC(=O)COC(=O)CC2CCCC2)cc1F	none
CC(C)(C)OC(=O)N/N=C/c1cc(N=Nc2ccccc2)ccc1O	none
O=C(O)CCCNC(=O)/C=C/c1ccco1	Scp-1 inhibitor 72.5, DNMT1 block 87.8
O=C(O)c1ccc(S(=O)(=O)c2ccc3c(c2)C(=O)N(c2ccc(O)cc2)C3=O)cc1	none
COc1cccc(NC(=O)CN(C)C(=O)c2cc3c(s2)CCC3)c1	Scp-1 inhibitor 60.0 (no result: STEP block, SUMO1 PPI mod, DNMT1 block, LMPTP inh)
O=c1[nH]c(O)c(/C=C2\C=Nc3ccc(Br)cc32)[nH]1	none
Nc1ccc2cc3[nH]c4cc(N)ccc4c3nc2c1	DNMT1 block 194.5, LMPTP inh 57.7
COc1cccc2sc3cc(C#Cc4ccccn4)ccc3c(=O)c12	none
COc1cccc2cc(C(=O)NCc3ccco3)c(=O)oc12	none
C/C(=N/NC(=O)c1cc(O)c(O)c(O)c1)c1ccc([N+](=O)[O-])cc1	Scp-1 inhibitor 50.5
O=C1/C(=C\c2cc(Cl)c(O)c(Cl)c2)SC(=S)N1Cc1ccccc1	DNMT1 block 59
CCOC(=O)CNC(=O)N(C)[C@H]1C[C@H]2c3[nH]c4ccccc4c3CCN2C(=O)[C@H]1[C@H](C)O	none (no result: Scp-1 inhibitor)
O=C(O)c1cccc(N2C(=O)/C(=C/c3ccc(SCc4ccc(Cl)cc4)o3)SC2=S)c1	Scp-1 inhibitor 69.7, SUMO1 PPI mod 69.9, DNMT1 block 83.9
